In the library only some 1.9% were active in any assay of this set; here they are far more common.
TDP2 absorb: human TDP2 enzyme inhibitors, primary screen, biochemical, epi absorbance, recombinant enzyme; T5PNP hydrolysis, p-nitrophenol absorbance 415 nm; AID 720702, 2013; hit rate 0.34% among 370,000; inhibition, % at 12.8 µM; Tyrosyl-DNA phosphodiesterase 2 (Homo sapiens), O95551;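 active means inhibition above the mean of all tested compounds plus 3 SD, set per campaign, cut at about 25% in these data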;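 further: 0% = DMSO with enzyme and 100% = buffer with substrate but no TDP2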
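System – recombinant human TDP2 · Quantity – TDP2 enzyme at 120 nM final · Doses – single concentration, 12.8 µM nominal, with 1% DMSO · Incubation – 2 h at 37 °C · Measured by – epi absorbance of p-nitrophenol freed from T5PNP by hydrolysis · Read-out – % inhibition relative to enzyme-containing and enzyme-free wells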
UHRF1 binding: UHRF1 methylated DNA binding inhibitors, primary screen, counter-screen for MBD2 inhibitor project, biochemical, TR-FRET, human UHRF1, single concentration; E3 ubiquitin-protein ligase UHRF1 (Homo sapiens), Q96T88; UHRF1 binding to methylated oligo; inhibition, % at 4.4 µM; hit rate 0.75% among 370,000; in the data active means inhibition above about 21%;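 further: UHRF1 SRA domain binding a hemimethylated CpG hairpin DNA probe; 0% = median of test compound wells and 100% = reference inhibitor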
Target sequence (Q96T88 whole entry, looked up, the tested form may be a part): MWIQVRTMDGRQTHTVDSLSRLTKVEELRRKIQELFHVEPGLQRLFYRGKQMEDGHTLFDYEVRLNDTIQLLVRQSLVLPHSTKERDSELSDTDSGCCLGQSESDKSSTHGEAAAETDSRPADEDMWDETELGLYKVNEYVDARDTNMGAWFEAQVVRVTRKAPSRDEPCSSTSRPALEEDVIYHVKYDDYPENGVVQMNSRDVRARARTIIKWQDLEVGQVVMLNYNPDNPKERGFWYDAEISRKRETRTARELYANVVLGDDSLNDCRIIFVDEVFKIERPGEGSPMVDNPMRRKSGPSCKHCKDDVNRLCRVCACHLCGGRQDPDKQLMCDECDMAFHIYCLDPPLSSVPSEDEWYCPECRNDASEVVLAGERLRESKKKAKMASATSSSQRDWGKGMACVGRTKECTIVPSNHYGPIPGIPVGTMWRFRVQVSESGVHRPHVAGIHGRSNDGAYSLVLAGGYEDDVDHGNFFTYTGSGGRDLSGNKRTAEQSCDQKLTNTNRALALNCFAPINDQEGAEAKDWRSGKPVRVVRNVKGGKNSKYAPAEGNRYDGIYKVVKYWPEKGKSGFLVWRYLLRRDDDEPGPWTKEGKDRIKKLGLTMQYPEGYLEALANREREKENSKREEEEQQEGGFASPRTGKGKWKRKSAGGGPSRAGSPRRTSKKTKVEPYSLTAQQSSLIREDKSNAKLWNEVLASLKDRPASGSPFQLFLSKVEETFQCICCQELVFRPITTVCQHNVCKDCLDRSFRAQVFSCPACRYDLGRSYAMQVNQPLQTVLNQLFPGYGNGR
LEDGF integ inh: blockers of LEDGF/p75-dependent integrase strand transfer – biochemical, TR-FRET, high throughput, primary screen | HIV-1 integrase (with human LEDGF/p75) | TR-FRET IN-LEDGF/p75 DNA integration, Eu/Cy5 | inhibition, % at 3.7 µM | hit rate 0.64% among 370,000 | AID 743269, 2014;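 active means inhibition above the screen-wide mean plus 3 SD, cut at about 13% in these data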;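 further: signal is the Cy5 over europium emission ratio at 671 and 618 nm; 0% = plate median of compound wells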
MBD2 inh: inhibitors of MBD2 binding to methylated DNA, primary screen, biochemical, TR-FRET, DNA-binding domain, human; Methyl-CpG-binding domain protein 2 (Homo sapiens), Q9UBB5; AID 686964, 2013; hit rate 0.31% among 370,000; MBD2 binding to methylated oligonucleotide; inhibition, % at 4.4 µM; in the data active means inhibition above about 13%
DDE Tn7 FP inh: inhibitors of Tn7 peptide binding to fibrin DD(E), primary screen, biochemical, fluorescence polarization, human fibrin, Tn7 probe; inhibition, % at 8.3 µM; Fibrinogen beta chain (Homo sapiens), P02675; AID 720508, 2013; hit rate 0.13% among 370,000; FP displacement of FITC-Tn7 peptide from fibrin DD(E); 0% = median of compound wells per plate;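 active means inhibition above the mean of compounds falling within the control limits plus 3 SD of them, cut at about 14% in these data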;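 further: 0% = plate median of compound wells and 100% = 10 µM Aha-Tn7 peptide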
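assay system = human clot-derived fibrin DD(E) complex | quantity = Fibrin-DD(E) at 2 µM final | timing = 10 min preincubation, 3 h with tracer, room temperature | signal = fluorescence polarization | measure = percent inhibition | benchmarks = high control wells with 10 µM unlabelled Aha-Tn7 peptide (full inhibition) | replicates = singlicate testing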
DDE Tn6 FP inh: inhibitors of Tn6 peptide binding to fibrin DD(E), primary screen, biochemical, fluorescence polarization, human fibrin, Tn6 probe; Fibrinogen beta chain (Homo sapiens), P02675; Fibrin DD(E) TRITC-Tn6 fluorescence polarization displacement; inhibition, % at 8.3 µM; hit rate 0.21% among 370,000;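 active means inhibition above a per-campaign cutoff: mean of compounds within control limits plus 3 SD, cut at about 15% in these data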;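 further: 0% = median of all compound wells on the plate and 100% = blocking peptide control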
IN multimer up: HIV-1 IN multimer formation enhancers, counter-screen for LEDGF/p75 integration inhibitor project, biochemical, TR-FRET. shares compounds with LEDGF integ inh. TR-FRET HIV-1 integrase multimerization. activation, % at 7.7 µM. hit rate 17% among 2,000; in the data active means activation above about 8.9%
TR-FRET interf: TR-FRET optical interference artefacts, confirmation, artefact control for LEDGF/p75-dependent integration inhibitor project, biochemical, HIV-1 IN multimerization; shares compounds with LEDGF integ inh; TR-FRET optical interference counterscreen; inhibition, % at 7.7 µM; 2,000 tested, under 10 active; AID 1053135, 2014;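 active means inhibition above the mean over all tested compounds plus 3 SD, which no compound reached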;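 further: 0% = integrase with antibodies and DMSO and 100% = antibodies without integrase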
IN-LEDGF confirm: inhibitors of HIV-1 IN-LEDGF/p75 DNA integration, confirmation, biochemical, TR-FRET; hit rate 36% among 2,000; TR-FRET LEDGF/p75-dependent HIV-1 integration; AID 1053136, 2014; shares compounds with LEDGF integ inh; inhibition, % at 3.7 µM; in the data active means inhibition above about 14%
* marks the source's active call; other numbers are inactive results; x = not tested or not shown.

SMILES	TDP2 absorb	UHRF1 binding	LEDGF integ inh	MBD2 inh	DDE Tn7 FP inh	DDE Tn6 FP inh	IN multimer up	TR-FRET interf	IN-LEDGF confirm
CCN(CC(=O)Nc1c(F)cccc1F)C(=O)C1CC(=O)N(CCc2ccccc2)C1 (centres undefined)	14	-1	35*	2	0	-3	-2	12	-10
O=C(CCNC(=O)c1ccccc1)OCN1C(=O)c2ccccc2C1=O	-8	4	-1	-2	-2	-1	x	x	x
Cn1cc(-c2cccc3[nH]cc(-c4ccccc4)c23)c2ccccc21	-3	-2	-4	0	-1	-2	x	x	x
CCC(=O)Nc1ncc2c(n1)CC(c1ccco1)CC2=O (centres undefined)	-11	8	18*	2	-7	-11	3	-11	-6
CCC/C(C(=O)NCCO)=C1/c2ccccc2C(=O)N1c1ccccc1	9	4	18*	4	-2	9	-3	11	3
COC(=O)C[C@H]1C[C@H]2c3cc(NC(=O)Cc4ccncc4)ccc3O[C@H]2[C@@H](CO)O1	5	-5	14*	-7	-2	5	0	0	-5
CCN(CC)C(=O)C1=C(C)N(Cc2ccc(C(C)(C)C)cc2)C(=O)C(CC(=O)NC(c2ccccc2)c2ccccc2)C1 (centres undefined)	-11	1	70*	-3	3	-1	1	-5	-10
COc1ccc2c(c1)C(NC(=O)C(F)(F)F)CC21CCCCC1 (centres undefined)	1	3	3	-3	-8	0	x	x	x
COC(=O)c1cc2c(-c3ccccc3)c(C)c3ccccn3c-2c1C(=O)OC	-2	-6	3	-5	11	5	x	x	x
Cc1cc(NS(=O)(=O)c2ccc(NC(=O)CSc3nnc(-c4ccccn4)n3-c3ccccc3)cc2)nc(C)n1	0	1	0	-3	1	3	x	x	x
CC(C)C(=O)Nc1c(-c2cccc(Cl)c2)c(=O)c2ccccc2n1C	-3	1	-2	-5	6	-4	x	x	x
COc1ccc(-c2c(Cc3ccccc3)nc(NC(=O)c3ccccc3F)n2C)cc1	2	-1	20*	5	3	-3	2	-10	17*
Cc1nc2[nH]c(=S)[nH]c(=O)c2nc1C	10	2	3	-1	-5	-2	x	x	x
O=C(NCc1cc(C(F)(F)F)ccc1Cl)c1cccc2c1C(=O)c1ccc(N3CCC(N4CCCCC4)CC3)cc1S2(=O)=O	-1	11	-17	6	-4	1	x	x	x
COc1ccc2ccccc2c1C=Nn1c(-c2cc(-c3ccccc3)n[nH]2)n[nH]c1=S	8	-2	-4	-1	4	1	x	x	x
OCCOCCOc1ccc(-c2nn[nH]n2)cc1	-12	24*	17*	-1	10	5	-1	4	-8
Oc1c(Br)cc(Cl)cc1C=Nc1ccc(N2CCOCC2)cc1	19	2	19*	-4	4	1	2	-8	25*
COc1ccc(NC(=O)CCCn2cnc3ccccc3c2=O)c(OC)c1	-14	2	16*	1	-4	0	-1	2	-13
O=C(Nc1ccc(Nc2cccnc2)cc1)c1c[nH]c2ccccc12	0	-1	8	2	0	6	x	x	x
CC(=O)N1CCC(N(C(=O)Nc2c(F)cccc2F)C(C)C)CC1	-7	-1	20*	-1	-3	10	0	-1	-1
CCCCc1cc(=O)oc2cc(OC3CCCCC3=O)ccc12 (centres undefined)	-5	0	18*	-6	5	-2	0	-1	-7
CC(=O)N1CCN(c2ccc(NCc3ccco3)cc2)CC1	8	1	21*	-1	6	12	4	-19	-5
O=C(COC(=O)c1ccccc1Cl)NCc1ccco1	1	8	3	10	-6	6	x	x	x
COCCCn1cnn2c(=O)c3ccccc3nc2c1=O	9	2	3	1	-11	-6	x	x	x
Nc1n[nH]c(CCCO)n1	6	0	25*	1	-1	1	-1	3	-4
SMILES	TDP2 absorb	UHRF1 binding	LEDGF integ inh	MBD2 inh	DDE Tn7 FP inh	DDE Tn6 FP inh	IN multimer up	TR-FRET interf	IN-LEDGF confirm
COCCCC1CCN(C(=O)C2CCC(=O)N(CCCc3ccccc3)C2)CC1 (centres undefined)	4	2	20*	-3	3	2	2	-6	2
CC(CCc1ccccc1)NC(=O)CN1CCc2ccccc2C1 (centres undefined)	-15	22*	15*	2	2	6	-2	7	-7
CC(=O)C(Cc1ccccc1)NC(=O)CN1CCc2ccccc2C1 (centres undefined)	12	1	-6	0	-1	-2	x	x	x
COC(=O)c1cc2c(c3c4cc(OC)ccc4n(S(=O)(=O)c4ccc(OC)cc4)c13)C(=O)N(Cc1ccccc1)C2	1	0	-3	0	-5	-7	x	x	x
COc1ccc2c(c1)N=C(c1[nH]c3ccccc3c1CCN1C(=O)c3ccccc3C1=O)[C@]2(O)CCN1C(=O)c2ccccc2C1=O	-4	0	0	3	4	-4	x	x	x
CCCCCCCCN1C(=O)N2Cc3cc(F)ccc3C2CS1(=O)=O (centres undefined)	-6	3	0	-3	-9	-8	x	x	x
CCOC(=O)C1=C(O)/C(=C\c2ccc(CNC(=O)C(=O)Nc3ccccc3)o2)N=C1C	-1	7	25*	6	3	3	10*	-52	26*
O=C1/C(=C/c2ccco2)SC(=S)N1C1CCS(=O)(=O)C1 (centres undefined)	-10	32*	48*	10	6	1	1	-4	27*
Cc1[nH]n(-c2ccccc2)c(=O)c1-c1ccccc1	8	0	-1	1	-2	1	x	x	x
